# Screens deposited in PubChem by Broad Institute.
# T cruzi growth-1 = T. cruzi intracellular proliferation inhibitors, primary screen, cell-based, beta-gal Tulahuen parasites, NIH3T3 host, luminescence; inhibition, % at 8.34 µM; 77,000 tested, 5.9% active; T. cruzi beta-gal in NIH3T3, GalScreen luminescence, 90 h;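 active = mean inhibition above about 93%, with at least 55% of replicates each passing it, limit read from the data, passing the limit was not always enough; inconclusive = only one of those two conditions holds; inactive = neither condition holds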
# IDH1 R132H inh = inhibitors of IDH1 R132H reductase, primary screen, biochemical, plate reader, single point; 70,000 tested, 0.18% active; Isocitrate dehydrogenase [NADP] cytoplasmic (Homo sapiens), O75874; inhibition, % at 10 µM; diaphorase/resazurin fluorescence, 60 min; in the data active = inhibition above about 34%; inconclusive = no clear call, values can overlap the other calls; inactive = below about 11%;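 note: 0% = DMSO and 100% = no enzyme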
# KDM4C inh = inhibitors of GASC-1 (KDM4C) histone demethylase, primary screen, biochemical, single concentration HTS; inhibition, % at 12.5 µM; Lysine-specific demethylase 4C (Homo sapiens), Q9H3R0; 96,000 tested, 0.15% active; GST-KDM4C 2-372, H3K9me3 peptide, LANCE TR-FRET;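 active = mean replicate inhibition above about 25%, with at least 55% of replicates also reaching it, limit read from the data, passing the limit was not always enough; inconclusive = only one of those two conditions met; inactive = neither condition met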
# Target sequence (Q9H3R0 2-372 limits assumed): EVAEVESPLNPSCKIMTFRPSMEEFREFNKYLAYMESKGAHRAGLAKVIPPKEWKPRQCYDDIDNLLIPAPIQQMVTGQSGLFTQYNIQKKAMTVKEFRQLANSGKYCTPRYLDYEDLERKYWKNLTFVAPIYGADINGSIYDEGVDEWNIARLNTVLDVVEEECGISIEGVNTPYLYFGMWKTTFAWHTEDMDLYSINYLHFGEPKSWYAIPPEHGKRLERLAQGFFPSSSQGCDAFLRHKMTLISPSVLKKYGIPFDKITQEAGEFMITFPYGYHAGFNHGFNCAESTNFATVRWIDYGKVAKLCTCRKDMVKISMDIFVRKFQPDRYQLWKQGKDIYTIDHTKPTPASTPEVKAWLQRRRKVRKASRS
#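 Test system – GST-tagged GASC-1 (JMJD2C) catalytic fragment, aa 2-372 · Medium – HEPES buffer, pH 7.5, plus ascorbate · Reagent – H3K9me3 peptide with Fe(II)/2OG · Compound – one test concentration per compound · Timing – 30 min reaction, 60 min detection, RT · Technique – TR-FRET with Eu antibody and ULight streptavidin, EDTA stop · Read-out basis – inhibition from TR-FRET ratio decrease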
# Pf Dd2 inh = P. falciparum Dd2 growth inhibitors, primary screen, SYBR Green fluorescence, single dose replicates. 72 h; hits give low values. AID 1159554, 2015. 94,000 tested, 2.3% active. activity change, % at 10 µM; in the data active = activity change below about -80%; inconclusive = no clear call, values can overlap the other calls
# T cruzi growth-2 = T. cruzi intracellular proliferation inhibitors, confirmation, cell-based, NIH3T3 host, beta-gal parasite, luminescence, cherry-pick. shares compounds with T cruzi growth-1. T. cruzi beta-gal in NIH3T3, GalScreen luminescence, 90 h. inhibition, % at 8.35 µM. 5,600 tested, 72% active;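 active = mean replicate inhibition above about 95% and at least 55% of replicates individually reaching it, limit read from the data; inconclusive = only one of the two criteria is met; inactive = neither criterion is met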
# T cruzi growth-3 = inhibitors of intracellular T. cruzi replication, confirmation, NIH3T3 host cells, beta-gal parasites, cherry-pick, set 2. shares compounds with T cruzi growth-1. T. cruzi beta-gal in NIH3T3, GalScreen luminescence, 90 h. inhibition, % at 2.09 µM. 5,600 tested, 21% active;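 active = mean inhibition above about 95%, with at least 55% of replicates also reaching it, limit read from the data; inconclusive = meets just one of the two conditions; inactive = meets neither condition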;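 note: plate controls were neutral control median for no effect and positive control median for full effect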
# 3T3 cytotox = cytotoxicity in mouse NIH/3T3 fibroblasts, confirmation, cytotoxicity control for T. cruzi proliferation inhibitor project, cell-based, cherry-pick, single point; shares compounds with T cruzi growth-1; NIH/3T3 viability, CellTiter-Glo ATP luminescence, 90 h; cytotoxicity (signal decrease), % at 8.35 µM; 5,600 tested, 14% active; AID 651742, 2012;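 active = mean signal decrease across replicates above about 35% based on untreated-well scatter, with enough replicates individually passing, limit read from the data; inconclusive = no rule stated though some were filed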;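 note: 0% = median of neutral control wells and 100% = median of positive control wells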
# NIH3T3 tox 2 = NIH/3T3 fibroblast cytotoxicity, confirmation, cytotoxicity control, cell-based, cherry-pick, single point, set 2; shares compounds with T cruzi growth-1; NIH/3T3 viability, CellTiter-Glo ATP luminescence, 90 h; inhibition, % at 24.9 µM; 5,600 tested, 56% active;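 active = mean loss of cell viability signal at or above a set limit, and enough replicates individually reaching it; inconclusive = meets only the mean limit or only the replicate share; inactive = meets neither condition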;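 note: 0% = median of neutral control wells and 100% = median of positive control wells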
# * = called active by the depositor; ? = inconclusive; nt = not tested or not shown; + = active, no number. A selection: hits, their analogues and other compounds. The true share with any hit is near 5.8%.
SMILES,T cruzi growth-1,IDH1 R132H inh,KDM4C inh,Pf Dd2 inh,T cruzi growth-2,T cruzi growth-3,3T3 cytotox,NIH3T3 tox 2
OC[C@@H]1[C@H](c2ccc(-c3ccc(F)cc3)cc2)[C@H]2CN(Cc3ccncc3)CCCCN12,108*,nt,3,-57,92,70,?,104*
O=C(C1CC1)N1CCCCN2[C@@H](CO)[C@H](c3ccc(C#CC4CCCC4)cc3)[C@@H]2C1,95,nt,-1,3,nt,nt,nt,nt
COc1ccc(NC(=O)N2CCCCN3[C@H](CO)[C@H](c4ccc(C5=CCCC5)cc4)[C@@H]3C2)cc1,117*,nt,nt,-18,96*,107*,1,?
O=C(C[C@H]1CC[C@@H]2[C@H](COC[C@H](O)CN2C(=O)Nc2ccc(Cl)c(Cl)c2)O1)NCc1ccc(Cl)cc1,111*,nt,-1,-2,108*,13,?,89*
CC(C)CC#Cc1cnc2c(c1)C(=O)N([C@@H](C)CO)C[C@H](C)[C@@H](CN(C)Cc1ccc3c(c1)OCO3)O2,82,-1,2,-29,nt,nt,nt,nt
C[C@@H]1CN([C@H](C)CO)C(=O)Cc2cc(NC(=O)Cc3cn(C)c4ccccc34)ccc2O[C@H]1CN(C)Cc1ccc(C(=O)Nc2ccccc2N)cc1,?,-1,-1,-16,91,37,5,15
COc1ccc(NC(=O)Nc2ccc3c(c2)C(=O)N([C@@H](C)CO)C[C@@H](C)[C@H](CN(C)Cc2ccccc2)OCCCC[C@@H](C)O3)cc1,98*,-11,-1,-42,111*,30,-9,16
COc1ccc(NC(=O)N2CCCCN3[C@@H](CO)[C@H](c4ccc(C5=CCCCC5)cc4)[C@@H]3C2)cc1,78,nt,1,-10,nt,nt,nt,nt
OC[C@@H]1[C@H](c2ccc(-c3cccc(F)c3)cc2)[C@H]2CN(CCC(F)(F)F)CCCCN12,107*,nt,-2,-74,99*,85,27,104*
COc1ccc(S(=O)(=O)N(C)C[C@@H]2OCCCC[C@@H](C)Oc3ccc(NS(=O)(=O)c4ccc(F)cc4)cc3C(=O)N([C@@H](C)CO)C[C@@H]2C)cc1,112*,5,0,-64,101*,65,-1,53*
C[C@H]1CN([C@@H](C)CO)C(=O)Cc2cc(NC(=O)Nc3cccc4ccccc34)ccc2O[C@H]1CN(C)C(=O)Nc1cccc2ccccc12,23,0,-2,-38,nt,nt,nt,nt
COc1ccc(NC(=O)N(C)C[C@@H]2Oc3cc(C#CCC(C)C)ccc3S(=O)(=O)N([C@H](C)CO)C[C@H]2C)cc1,89,0,7,-34,nt,nt,nt,nt
CN1C(=O)c2cc(NC(=O)c3cnccn3)ccc2OC[C@H]2O[C@@H](CC(=O)N[C@@H]3CCN(Cc4ccccc4)C3)CC[C@@H]21,nt,nt,3,-3,nt,nt,nt,nt
COc1ccccc1C#Cc1ccc([C@H]2[C@@H](CO)N(C(=O)C3CCCC3)[C@H]2C#N)cc1,nt,nt,-4,-27,nt,nt,nt,nt
CN(C)C(=O)C[C@H]1CC[C@H](NS(=O)(=O)c2ccccc2)[C@H](CO)O1,-69,0,-2,23,nt,nt,nt,nt
N#C[C@H]1[C@@H](c2ccccc2)[C@@H](CO)N1C(=O)Cc1ccccc1,102*,0,-1,1,1,6,-12,-12
COc1ccc(NC(=O)Nc2cccc3c2O[C@@H](CN(C)Cc2ccc(Cl)c(Cl)c2)[C@@H](C)CN([C@@H](C)CO)C3=O)cc1,122*,4,-2,-53,99*,69,18,51*
CNC(=O)C[C@H]1CC[C@@H]2[C@@H](COc3ccc(NC(=O)c4ccc5c(c4)OCO5)cc3C(=O)N2C)O1,108*,nt,0,0,-32,-8,-14,-5
C[C@@H]1CCCCO[C@H](CN(C)C(=O)CCC(F)(F)F)[C@H](C)CN([C@H](C)CO)C(=O)c2cc(NS(=O)(=O)c3ccc(Cl)cc3)ccc2O1,101*,0,-1,-65,100*,61,18,-4
Cc1cc(C(=O)Nc2cccc3c2O[C@H](CN(C)Cc2ccc(C(=O)Nc4ccccc4N)cc2)[C@H](C)CN([C@H](C)CO)C3=O)n(C)n1,103*,nt,2,-60,-49,-59,-10,-13
O=C([C@@H]1[C@@H](CO)[C@@H]2Cn3c(ccc(C4=CCCCC4)c3=O)[C@H]1N2)N1CCC(Cc2ccccc2)CC1,100*,nt,2,10,10,18,-21,-21
CCCNC(=O)C[C@H]1CC[C@@H]2[C@H](COC[C@@H](O)CN2Cc2ccccc2F)O1,97*,nt,-3,10,40,-11,1,9
N#C[C@@H]1N[C@H](CO)[C@H]1c1ccccc1,-12,nt,0,20,nt,nt,nt,nt
O=C(C[C@@H]1C[C@@H]2c3cc(NC(=O)Nc4ccc(C(F)(F)F)cc4)ccc3O[C@@H]2[C@H](CO)O1)NCc1ccc(Cl)cc1,166*,0,0,-45,109*,2,-12,-17
C[C@H](CO)N1C[C@H](C)[C@H](CN(C)Cc2ccc(O)cc2)OCc2ccccc2-c2c(n(C)c3ccccc23)C1=O,nt,nt,1,30,nt,nt,nt,nt
O=C(C[C@H]1CC[C@@H]2[C@H](COC[C@@H](O)CN2C(=O)Nc2ccc(Cl)c(Cl)c2)O1)NCc1ccncc1,111*,nt,-3,4,69,1,-1,10
C[C@H]1CN([C@@H](C)CO)S(=O)(=O)c2ccc(C#Cc3ccncc3)cc2O[C@H]1CN(C)S(=O)(=O)c1ccccc1,70,1,-13,-40,nt,nt,nt,nt
CCCNC(=O)N1[C@H](C#N)[C@@H](c2ccc(C3=CCCCC3)cc2)[C@@H]1CO,103*,nt,-2,-47,105*,72,16,-41
C[C@@H]1CCCCO[C@H](CN(C)S(=O)(=O)c2ccc(Cl)cc2)[C@@H](C)CN([C@H](C)CO)C(=O)c2cc(NC(=O)NC3CCCCC3)ccc2O1,27,4,0,nt,nt,nt,nt,nt
